In ChEMBL document CHEMBL1140540, “Investigating the antiproliferative activity of quinoline-5,8-diones and styrylquinolinecarboxylic acids on tumor cell lines” (Bioorg Med Chem Lett, 2007):

Legend:
P388 [1] = assay: Antiproliferative activity against mouse P388 cells by MTT assay; type: functional, cell-based
Procedure, shortened: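 P388 cells in RPMI 1640 with 2 mM L-glutamine, 1.5 g/L NaHCO3, 4.5 g/L glucose, 1.0 mM pyruvate and 10% FBS, at 37 °C in 5% CO2. Plated 24 h before treatment, then exposed 72 h to varying concentrations. MTT 4 h at 37 °C, DMF/SDS lysis, OD570 after 24 h. IC50 from triplicates, 3–7 repeat experiments.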

[2] = Lipophilicity, log K of the compound; type: physicochemical; details: HPLC
Procedure, shortened: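 Hydrophobicity determined by HPLC.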

P388 [3] = assay: Antiproliferative activity against mouse P388 cells at 0.1 uM by MTT assay; type: functional
Procedure, shortened: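 P388 cells in RPMI 1640 with 2 mM L-glutamine, 1.5 g/L NaHCO3, 4.5 g/L glucose, 1.0 mM pyruvate and 10% FBS, at 37 °C in 5% CO2. Plated 24 h before treatment, then 72 h exposure at a single concentration. MTT readout: 4 h MTT, DMF/SDS lysis, OD570 after 24 h. Value expressed as percent inhibition of proliferation.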

SK-N-MC = assay: Antiproliferative activity against human SK-N-MC cells by MTT assay; type: functional, cell-based
Procedure, shortened: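 SK-N-MC cells in MEM with 10% (v/v) FBS, 1.0 mM sodium pyruvate, 1% non-essential amino acids, L-glutamine, penicillin/streptomycin and fungizone. Plated 24 h before dosing and exposed 72 h to varying concentrations. MTT added for 4 h at 37 °C, then DMF/SDS lysis, with OD570 read after 24 h. IC50 from triplicate wells, experiments repeated 3–7 times.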

Row | IC50 (P388 [1]) | log K [2] | IC50 (SK-N-MC) | Compound | inhibition at 0.1 µM (P388 [3])
1 | 1.51 µM | – | – | CCCC(=O)NC1=CC(=O)c2ccc(C)nc2C1=O | –
2 | 13.6 µM | 1.6787 | – | O=C(O)c1cccc2ccc(/C=C/c3ccccc3O)nc12 | –
3 | 1.44 µM | – | – | Cc1ccc2c(n1)C(=O)C(NC(=O)CCc1ccccc1)=CC2=O | –
4 | – | 1.255 | – | O=C(O)c1cccc2nc(/C=C/c3ccccc3O)ccc12 | 30%
5 | 110 µM | 1.2107 | – | O=C(O)c1ccc(C(=O)O)c2nc(/C=C/c3ccc(Cl)cc3)ccc12 | –
6 | 114 µM | 1.2163 | – | O=C(O)c1ccc(C(=O)O)c2nc(/C=C/c3cccc(Cl)c3)ccc12 | –
7 | 10.3 µM | – | – | Cc1ccc2c(n1)C(=O)C(N)=CC2=O | –
8 | 1.61 µM | 0.2227 | > 6.25 µM | CC(=O)NC1=CC(=O)c2ccc(C)nc2C1=O | –
9 | 100 µM | 1.2263 | – | COc1cccc(/C=C/c2ccc3c(C(=O)O)cccc3n2)c1 | –
10 | – | – | – | COc1ccc(/C=C/c2ccc3c(NC(C)=O)cc(NC(C)=O)c(OC(C)=O)c3n2)c(OC)c1 | 20%
11 | 148 µM | – | – | COc1ccc(/C=C/c2ccc3c([N+](=O)[O-])cc(C(=O)O)c(O)c3n2)cc1 | –
12 | 110 µM | 1.6315 | – | O=C(O)c1ccc2nc(/C=C/c3cccc(Cl)c3)ccc2c1 | –
13 | – | 1.1811 | – | COc1cccc(/C=C/c2ccc3c(C(=O)O)ccc(C(=O)O)c3n2)c1 | 25%
14 | 109 µM | 1.4397 | – | O=C(O)c1cccc2nc(/C=C/c3ccc(Br)cc3)ccc12 | –
15 | 7.14 µM | – | – | O=[N+]([O-])c1cc([N+](=O)[O-])c2ccc(/C=C/c3ccc(Cl)cc3)nc2c1O | –
16 | 2.39 µM | – | – | Cc1ccc2c(n1)C(=O)C(NC(=O)/C=C/c1ccccc1)=CC2=O | –
17 | 1.43 µM | – | – | CCC(=O)NC1=CC(=O)c2ccc(C)nc2C1=O | –
18 | – | 1.3678 | – | O=C(O)c1ccc2ccc(/C=C/c3ccccc3O)nc2c1 | 30%
19 | 89.4 µM | 1.2062 | – | O=C(O)c1ccc(C(=O)O)c2nc(/C=C/c3ccccc3Br)ccc12 | –
20 | 116 µM | 1.6043 | – | O=C(O)c1ccc2nc(/C=C/c3ccc(Cl)cc3)ccc2c1 | –
21 | 114 µM | 1.2047 | – | O=C(O)c1ccc(C(=O)O)c2nc(/C=C/c3ccccc3Cl)ccc12 | –
22 | 6.58 µM | – | – | CC(=O)Nc1cc(NC(C)=O)c2ccc(/C=C/c3ccccc3Br)nc2c1OC(C)=O | –
23 | 6.1 µM | 0.0907 | 4.26 µM | COC1=CC(=O)c2ccc(C)nc2C1=O | –
24 | – | 1.5395 | – | Oc1cccc2ccc(/C=C/c3cccc(Cl)c3)nc12 | 15%
25 | 51.1 µM | 1.3842 | – | O=C(O)c1ccc2nc(/C=C/c3ccccc3O)ccc2c1 | –
26 | 79.1 µM | – | – | COc1ccc(/C=C/c2ccc3c([N+](=O)[O-])cc([N+](=O)[O-])c(O)c3n2)cc1 | –
27 | 15.3 µM | 1.8165 | – | O=C(O)c1cccc2ccc(/C=C/c3ccc(Cl)cc3)nc12 | –
28 | 158 µM | – | – | O=C(O)c1cc([N+](=O)[O-])c2ccc(/C=C/c3ccccc3Cl)nc2c1O | –

Row | Compound | IC50 (P388 [1]) | log K [2] | IC50 (SK-N-MC) | inhibition at 0.1 µM (P388 [3])
29 | O=[N+]([O-])c1cc([N+](=O)[O-])c2cccnc2c1O | 7.14 µM | 0.7154 | > 6.25 µM | –
